System: U2OS
Assay: Multiplex assay against U2OS
Type: toxicity, cell-based
Details: human
Procedure, shortened: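 Values for tubulin, mitochondrial-mass and membrane-permeability phenotypes are per cents of cells with healthy nuclei. These cells were identified by CellPathfinder machine-learning gating of live cells that had been stained at seeding with Hoechst33342, BioTracker Green Microtubule Cytoskeleton Dye, MitoTracker Red and Annexin V Alexa Fluor 680 and imaged on a CQ1 microscope at 37°C and 5% CO2 after compound addition. The gating first set Hoechst high-intensity objects apart from normal cells, then split normal cells into healthy, pyknosed or fragmented nuclei, and pyknosed cells into mitotic or apoptotic.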

[1] = 12 h, 1 µM, compound concentration 1 uM, replicate 1
[2] = 12 h, 1 µM, compound concentration 1 uM, replicate 2
[3] = 12 h, 10 µM, compound concentration 10 uM, replicate 1
[4] = 12 h, 10 µM, compound concentration 10 uM, replicate 2
[5] = 24 h, 1 µM, compound concentration 1 uM, replicate 1
[6] = 24 h, 1 µM, compound concentration 1 uM, replicate 2
[7] = 24 h, 10 µM, compound concentration 10 uM, replicate 1
[8] = 24 h, 10 µM, compound concentration 10 uM, replicate 2
[9] = 48 h, 1 µM, compound concentration 1 uM, replicate 1
[10] = 48 h, 1 µM, compound concentration 1 uM, replicate 2
[11] = 48 h, 10 µM, compound concentration 10 uM, replicate 1
[12] = 48 h, 10 µM, compound concentration 10 uM, replicate 2

Oc1c(CN2CCN(c3ccccn3)CC2)cc(Cl)c2cccnc12
Population Apoptotic (%) [1]: 95%
Population Fragmented Nuclei (%) [1]: 24%
Population Healthy Nuclei (%) [1]: 64%
Population Hoechst High Intensity Objects (%) [1]: 1%
Population Membrane Permeable-Phenotype (%) [1]: 3%
Population Mitochondria Different-Phenotype (%) [1]: 1%
Population Mitotic Cells (%) [1]: 4%
Population Normal (%) [1]: 98%
Population Pyknosed Nuclei (%) [1]: 10%
Population Tubulin-Different-Phenotype (%) [1]: 2%
Total Cell Count [1]: 237
Population Apoptotic (%) [2]: 100%
Population Fragmented Nuclei (%) [2]: 16%
Population Healthy Nuclei (%) [2]: 78%
Population Membrane Permeable-Phenotype (%) [2]: 13%
Population Mitochondria Different-Phenotype (%) [2]: 4%
Population Mitotic Cells (%) [2]: 0%
Population Pyknosed Nuclei (%) [2]: 5%
Population Tubulin-Different-Phenotype (%) [2]: 8%
Total Cell Count [2]: 93
Population Apoptotic (%) [3]: 84%
Population Fragmented Nuclei (%) [3]: 31%
Population Healthy Nuclei (%) [3]: 56%
Population Hoechst High Intensity Objects (%) [3]: 2%
Population Membrane Permeable-Phenotype (%) [3]: 12%
Population Mitochondria Different-Phenotype (%) [3]: 28%
Population Mitotic Cells (%) [3]: 15%
Population Normal (%) [3]: 97%
Population Pyknosed Nuclei (%) [3]: 11%
Population Tubulin-Different-Phenotype (%) [3]: 8%
Total Cell Count [3]: 229
Population Apoptotic (%) [4]: 87%
Population Fragmented Nuclei (%) [4]: 18%
Population Healthy Nuclei (%) [4]: 68%
Population Hoechst High Intensity Objects (%) [4]: 1%
Population Membrane Permeable-Phenotype (%) [4]: 6%
Population Mitochondria Different-Phenotype (%) [4]: 35%
Population Mitotic Cells (%) [4]: 12%
Population Normal (%) [4]: 98%
Population Pyknosed Nuclei (%) [4]: 13%
Population Tubulin-Different-Phenotype (%) [4]: 11%
Total Cell Count [4]: 118
Population Apoptotic (%) [5]: 88%
Population Fragmented Nuclei (%) [5]: 29%
Population Healthy Nuclei (%) [5]: 64%
Population Hoechst High Intensity Objects (%) [5]: 1%
Population Membrane Permeable-Phenotype (%) [5]: 3%
Population Mitochondria Different-Phenotype (%) [5]: 2%
Population Mitotic Cells (%) [5]: 11%
Population Normal (%) [5]: 98%
Population Pyknosed Nuclei (%) [5]: 6%
Population Tubulin-Different-Phenotype (%) [5]: 2%
Total Cell Count [5]: 270
Population Apoptotic (%) [6]: 100%
Population Fragmented Nuclei (%) [6]: 7%
Population Healthy Nuclei (%) [6]: 87%
Population Membrane Permeable-Phenotype (%) [6]: 9%
Population Mitochondria Different-Phenotype (%) [6]: 3%
Population Mitotic Cells (%) [6]: 0%
Population Pyknosed Nuclei (%) [6]: 5%
Population Tubulin-Different-Phenotype (%) [6]: 7%
Total Cell Count [6]: 97
Population Apoptotic (%) [7]: 90%
Population Fragmented Nuclei (%) [7]: 27%
Population Healthy Nuclei (%) [7]: 63%
Population Hoechst High Intensity Objects (%) [7]: 4%
Population Membrane Permeable-Phenotype (%) [7]: 10%
Population Mitochondria Different-Phenotype (%) [7]: 14%
Population Mitotic Cells (%) [7]: 9%
Population Normal (%) [7]: 95%
Population Pyknosed Nuclei (%) [7]: 9%
Population Tubulin-Different-Phenotype (%) [7]: 7%
Total Cell Count [7]: 238
Population Apoptotic (%) [8]: 100%
Population Fragmented Nuclei (%) [8]: 29%
Population Healthy Nuclei (%) [8]: 58%
Population Hoechst High Intensity Objects (%) [8]: 3%
Population Membrane Permeable-Phenotype (%) [8]: 9%
Population Mitochondria Different-Phenotype (%) [8]: 40%
Population Mitotic Cells (%) [8]: 0%
Population Normal (%) [8]: 96%
Population Pyknosed Nuclei (%) [8]: 12%
Population Tubulin-Different-Phenotype (%) [8]: 6%
Total Cell Count [8]: 127
Population Apoptotic (%) [9]: 94%
Population Fragmented Nuclei (%) [9]: 25%
Population Healthy Nuclei (%) [9]: 67%
Population Hoechst High Intensity Objects (%) [9]: 3%
Population Membrane Permeable-Phenotype (%) [9]: 6%
Population Mitochondria Different-Phenotype (%) [9]: 3%
Population Mitotic Cells (%) [9]: 5%
Population Normal (%) [9]: 96%
Population Pyknosed Nuclei (%) [9]: 7%
Population Tubulin-Different-Phenotype (%) [9]: 3%
Total Cell Count [9]: 276
Population Apoptotic (%) [10]: 87%
Population Fragmented Nuclei (%) [10]: 14%
Population Healthy Nuclei (%) [10]: 77%
Population Hoechst High Intensity Objects (%) [10]: 1%
Population Membrane Permeable-Phenotype (%) [10]: 7%
Population Mitochondria Different-Phenotype (%) [10]: 1%
Population Mitotic Cells (%) [10]: 12%
Population Normal (%) [10]: 98%
Population Tubulin-Different-Phenotype (%) [10]: 5%
Total Cell Count [10]: 111
Population Apoptotic (%) [11]: 96%
Population Fragmented Nuclei (%) [11]: 32%
Population Healthy Nuclei (%) [11]: 57%
Population Hoechst High Intensity Objects (%) [11]: 2%
Population Membrane Permeable-Phenotype (%) [11]: 11%
Population Mitochondria Different-Phenotype (%) [11]: 19%
Population Mitotic Cells (%) [11]: 3%
Population Normal (%) [11]: 97%
Population Pyknosed Nuclei (%) [11]: 10%
Population Tubulin-Different-Phenotype (%) [11]: 7%
Total Cell Count [11]: 275
Population Apoptotic (%) [12]: 100%
Population Fragmented Nuclei (%) [12]: 38%
Population Healthy Nuclei (%) [12]: 42%
Population Hoechst High Intensity Objects (%) [12]: 4%
Population Membrane Permeable-Phenotype (%) [12]: 12%
Population Mitochondria Different-Phenotype (%) [12]: 41%
Population Mitotic Cells (%) [12]: 0%
Population Normal (%) [12]: 95%
Population Pyknosed Nuclei (%) [12]: 19%
Population Tubulin-Different-Phenotype (%) [12]: 8%
Total Cell Count [12]: 144

Cc1ccccc1C(=O)Nc1ccc(C(=O)N2CCCC(N(C)C)c3ccccc32)cc1.Cl (stereo unspecified)
Population Apoptotic (%) [1]: 91%
Population Fragmented Nuclei (%) [1]: 20%
Population Healthy Nuclei (%) [1]: 70%
Population Hoechst High Intensity Objects (%) [1]: 1%
Population Membrane Permeable-Phenotype (%) [1]: 5%
Population Mitochondria Different-Phenotype (%) [1]: 3%
Population Mitotic Cells (%) [1]: 8%
Population Normal (%) [1]: 98%
Population Pyknosed Nuclei (%) [1]: 8%
Population Tubulin-Different-Phenotype (%) [1]: 4%
Total Cell Count [1]: 282
Population Apoptotic (%) [2]: 77%
Population Fragmented Nuclei (%) [2]: 14%
Population Healthy Nuclei (%) [2]: 79%
Population Membrane Permeable-Phenotype (%) [2]: 4%
Population Mitochondria Different-Phenotype (%) [2]: 5%
Population Mitotic Cells (%) [2]: 22%
Population Pyknosed Nuclei (%) [2]: 5%
Population Tubulin-Different-Phenotype (%) [2]: 1%
Total Cell Count [2]: 157
Population Apoptotic (%) [3]: 59%
Population Fragmented Nuclei (%) [3]: 18%
Population Healthy Nuclei (%) [3]: 55%
Population Hoechst High Intensity Objects (%) [3]: 4%
Population Membrane Permeable-Phenotype (%) [3]: 14%
Population Mitochondria Different-Phenotype (%) [3]: 11%
Population Mitotic Cells (%) [3]: 40%
Population Normal (%) [3]: 95%
Population Pyknosed Nuclei (%) [3]: 25%
Population Tubulin-Different-Phenotype (%) [3]: 8%
Total Cell Count [3]: 213
Population Apoptotic (%) [4]: 56%
Population Healthy Nuclei (%) [4]: 62%
Population Hoechst High Intensity Objects (%) [4]: 1%
Population Membrane Permeable-Phenotype (%) [4]: 15%
Population Mitochondria Different-Phenotype (%) [4]: 25%
Population Mitotic Cells (%) [4]: 43%
Population Normal (%) [4]: 98%
Population Pyknosed Nuclei (%) [4]: 19%
Population Tubulin-Different-Phenotype (%) [4]: 15%
Total Cell Count [4]: 83
Population Apoptotic (%) [5]: 88%
Population Fragmented Nuclei (%) [5]: 18%
Population Healthy Nuclei (%) [5]: 70%
Population Hoechst High Intensity Objects (%) [5]: 0%
Population Membrane Permeable-Phenotype (%) [5]: 6%
Population Mitochondria Different-Phenotype (%) [5]: 3%
Population Mitotic Cells (%) [5]: 11%
Population Normal (%) [5]: 99%
Population Pyknosed Nuclei (%) [5]: 10%
Population Tubulin-Different-Phenotype (%) [5]: 4%
Total Cell Count [5]: 333
Population Apoptotic (%) [6]: 66%
Population Fragmented Nuclei (%) [6]: 13%
Population Healthy Nuclei (%) [6]: 77%
Population Hoechst High Intensity Objects (%) [6]: 1%
Population Membrane Permeable-Phenotype (%) [6]: 5%
Population Mitochondria Different-Phenotype (%) [6]: 4%
Population Mitotic Cells (%) [6]: 33%
Population Normal (%) [6]: 98%
Population Pyknosed Nuclei (%) [6]: 9%
Population Tubulin-Different-Phenotype (%) [6]: 3%
Total Cell Count [6]: 192
Population Apoptotic (%) [7]: 71%
Population Fragmented Nuclei (%) [7]: 16%
Population Healthy Nuclei (%) [7]: 51%
Population Hoechst High Intensity Objects (%) [7]: 4%
Population Membrane Permeable-Phenotype (%) [7]: 16%
Population Mitochondria Different-Phenotype (%) [7]: 14%
Population Mitotic Cells (%) [7]: 28%
Population Normal (%) [7]: 95%
Population Pyknosed Nuclei (%) [7]: 31%
Population Tubulin-Different-Phenotype (%) [7]: 6%
Total Cell Count [7]: 211
Population Apoptotic (%) [8]: 46%
Population Fragmented Nuclei (%) [8]: 27%
Population Healthy Nuclei (%) [8]: 53%
Population Hoechst High Intensity Objects (%) [8]: 5%
Population Membrane Permeable-Phenotype (%) [8]: 18%
Population Mitochondria Different-Phenotype (%) [8]: 18%
Population Mitotic Cells (%) [8]: 53%
Population Normal (%) [8]: 94%
Population Pyknosed Nuclei (%) [8]: 18%
Population Tubulin-Different-Phenotype (%) [8]: 18%
Total Cell Count [8]: 73
Population Apoptotic (%) [9]: 85%
Population Fragmented Nuclei (%) [9]: 14%
Population Healthy Nuclei (%) [9]: 71%
Population Hoechst High Intensity Objects (%) [9]: 1%
Population Membrane Permeable-Phenotype (%) [9]: 5%
Population Mitochondria Different-Phenotype (%) [9]: 3%
Population Mitotic Cells (%) [9]: 14%
Population Normal (%) [9]: 98%
Population Pyknosed Nuclei (%) [9]: 13%
Population Tubulin-Different-Phenotype (%) [9]: 3%
Total Cell Count [9]: 414
Population Apoptotic (%) [10]: 83%
Population Fragmented Nuclei (%) [10]: 15%
Population Healthy Nuclei (%) [10]: 72%
Population Membrane Permeable-Phenotype (%) [10]: 7%
Population Mitochondria Different-Phenotype (%) [10]: 5%
Population Mitotic Cells (%) [10]: 16%
Population Pyknosed Nuclei (%) [10]: 12%
Population Tubulin-Different-Phenotype (%) [10]: 4%
Total Cell Count [10]: 248
Population Apoptotic (%) [11]: 71%
Population Fragmented Nuclei (%) [11]: 28%
Population Healthy Nuclei (%) [11]: 43%
Population Hoechst High Intensity Objects (%) [11]: 8%
Population Membrane Permeable-Phenotype (%) [11]: 17%
Population Mitochondria Different-Phenotype (%) [11]: 8%
Population Mitotic Cells (%) [11]: 28%
Population Normal (%) [11]: 91%
Population Pyknosed Nuclei (%) [11]: 28%
Population Tubulin-Different-Phenotype (%) [11]: 7%
Total Cell Count [11]: 206
Population Apoptotic (%) [12]: 84%
Population Healthy Nuclei (%) [12]: 42%
Population Membrane Permeable-Phenotype (%) [12]: 11%
Population Mitochondria Different-Phenotype (%) [12]: 30%
Population Mitotic Cells (%) [12]: 16%
Population Pyknosed Nuclei (%) [12]: 29%
Population Tubulin-Different-Phenotype (%) [12]: 13%
Total Cell Count [12]: 93

Source: ChEMBL document CHEMBL5058577, “EUbOPEN Chemogenomics Library 2 (Multiplex)” (2022)
